# ChEMBL document CHEMBL1949646, “Design, synthesis, in vitro antimicrobial and anticancer activity of novel methylenebis-isoxazolo[4,5-b]azepines derivatives” (Eur J Med Chem, 2012)
# How the values were obtained:
# Bacillus subtilis = assay: Antibacterial activity against Bacillus subtilis after 24 to 28 hrs by agar diffusion method; type: functional
# Lactococcus lactis = assay: Antibacterial activity against Streptococcus lactis after 24 to 28 hrs by agar diffusion method; type: functional
# Escherichia coli = assay: Antibacterial activity against Escherichia coli after 24 to 28 hrs by agar diffusion method; type: functional
# Pseudomonas aeruginosa = assay: Antibacterial activity against Pseudomonas aeruginosa after 24 to 28 hrs by agar diffusion method; type: functional
# Aspergillus flavus = assay: Antifungal activity against Aspergillus flavus after 5 days by agar diffusion method; type: functional; settings: 120 h
# Trichoderma viride = assay: Antifungal activity against Trichoderma viride after 5 days by agar diffusion method; type: functional; settings: 120 h
# MCF7 = assay: Cytotoxicity against human estrogen receptor-positive MCF7 cells after 48 hrs by MTT assay; type: functional, cell-based; settings: MCF7, 48 h
# In short: (§1)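 Cells kept in a humidified 5% CO2 incubator. Compounds diluted in culture medium and added to wells alongside a vehicle control. After MTT, supernatant removed, formazan dissolved in DMSO, and absorbance read at 540 nm. Percentage growth inhibition calculated. At least three independent assays.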
# MDA-MB-231 = assay: Cytotoxicity against human estrogen receptor-negative MDA-MB-231 cells after 48 hrs by MTT assay; type: functional, cell-based; settings: MDA-MB-231, 48 h; in short: as §1
# HEK293 = assay: Cytotoxicity against human HEK293 cells after 48 hrs by MTT assay; type: cell-based; settings: HEK293, 48 h; in short: as §1
SMILES,MIC (Bacillus subtilis) [µg/mL],MIC (Lactococcus lactis) [µg/mL],MIC (Escherichia coli) [µg/mL],MIC (Pseudomonas aeruginosa) [µg/mL],MIC (Aspergillus flavus) [µg/mL],MIC (Trichoderma viride) [µg/mL],IC50 (MCF7) [µM],IC50 (MDA-MB-231) [µM],IC50 (HEK293) [µM]
Cc1noc2c1N=C(c1ccc(Br)cc1)CC(c1cc(Cc3ccc(O)c(C4CC(c5ccc(Br)cc5)=Nc5c(C)noc5C4)c3)ccc1O)C2 (stereo not given),30,25,27,30,30,32,34.2,51.2,54.5
Cc1noc2c1N=C(c1ccc([N+](=O)[O-])cc1)CC(c1cc(Cc3ccc(O)c(C4CC(c5ccc([N+](=O)[O-])cc5)=Nc5c(C)noc5C4)c3)ccc1O)C2 (stereo not given),30,26,28,28,30,30,36.3,53.4,55.6
Cc1noc2c1N=C(c1ccc(Cl)cc1)CC(c1cc(Cc3ccc(O)c(C4CC(c5ccc(Cl)cc5)=Nc5c(C)noc5C4)c3)ccc1O)C2 (stereo not given),28,25,28,30,32,30,30.4,52.5,53.3
COc1ccc(C2=Nc3c(C)noc3CC(c3cc(Cc4ccc(O)c(C5CC(c6ccc(OC)cc6)=Nc6c(C)noc6C5)c4)ccc3O)C2)cc1 (stereo not given),35,30,35,32,35,40,40.4,58.1,57.4
CCn1cc(C(=O)O)c(=O)c2ccc(C)nc21 [NALIDIXIC ACID],30,25,28,30,–,–,–,–,–

# Continued, in another order:
MIC (Bacillus subtilis) [µg/mL],MIC (Lactococcus lactis) [µg/mL],MIC (Escherichia coli) [µg/mL],MIC (Pseudomonas aeruginosa) [µg/mL],MIC (Aspergillus flavus) [µg/mL],MIC (Trichoderma viride) [µg/mL],SMILES,IC50 (MCF7) [µM],IC50 (MDA-MB-231) [µM],IC50 (HEK293) [µM]
35,40,40,35,40,40,Cc1noc2c1N=C(c1ccccc1)CC(c1cc(Cc3ccc(O)c(C4CC(c5ccccc5)=Nc5c(C)noc5C4)c3)ccc1O)C2 (stereo not given),80.6,82.6,85.4
35,32,35,40,35,38,Cc1ccc(C2=Nc3c(C)noc3CC(c3cc(Cc4ccc(O)c(C5CC(c6ccc(C)cc6)=Nc6c(C)noc6C5)c4)ccc3O)C2)cc1 (stereo not given),42.3,61.1,63.4
38,35,36,38,38,40,Cc1noc2c1N=C(c1ccccc1O)CC(c1cc(Cc3ccc(O)c(C4CC(c5ccccc5O)=Nc5c(C)noc5C4)c3)ccc1O)C2 (stereo not given),44.3,63.4,65.5
20,22,16,14,20,16,Cc1noc2c1N=C(c1ccco1)CC(c1cc(Cc3ccc(O)c(C4CC(c5ccco5)=Nc5c(C)noc5C4)c3)ccc1O)C2 (stereo not given),12.5,10.3,30.2
19,20,14,12,15,14,Cc1noc2c1N=C(c1cccs1)CC(c1cc(Cc3ccc(O)c(C4CC(c5cccs5)=Nc5c(C)noc5C4)c3)ccc1O)C2 (stereo not given),10.2,18.2,10.3
